SMILES strings stand for the structures.

This series in a line: Toxicity liver stage against HepG2, at 10uM. Also on record: test concentration 10 uM, cell line HepG2-A16-CD81EGFP. It is filed as cell-based. The settings on record: human, HepG2-A16-CD81EGFP cells; read-out: INHIBITION
The method in brief:
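Uninfected HepG2-A16-CD81EGFP cells, 3 × 10^3 per well, 1536-well, plated on prespotted compound at 10 μM final, parasite-free screening media added to match infected plates; puromycin 10 μM positive, DMSO 0.5% negative; run in parallel with 48 h PbLuc assay at 37 °C, 5% CO2; viability by CellTiter-Glo luminescence, normalized to controls.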
With `COc1ccc(C(=O)Nc2c(C)nc3cccc(C)n3c2=O)cc1`, the cytotoxicity at 10 µM worked out at 8.1%.

Take `CS(=O)(=O)N1CCN(C(=O)c2cnn3c2OCCC3)CC1`: the cytotoxicity at 10 µM was -3.45%.

On to `CC(C)(C)C(=O)N1CCC2(CC1)CC(Oc1ccccc1)CO2` (stereo not drawn), for which the cytotoxicity at 10 µM came out at 4.12%.

`c1cncc(CN2CCn3cc(Cn4cccn4)nc3C2)c1`: the cytotoxicity at 10 µM turned out to be 4.93%.

As for `CN1CC(=O)N(c2ccsc2)CC12CCN(Cc1nccn1C)C2` (stereo not drawn), the cytotoxicity at 10 µM is -0.269%.

For the compound `COc1cccc2c1ccn2CC(=O)N1CCCC(C(=O)O)C1` (stereo not drawn), the cytotoxicity at 10 µM came to 6.28%.

In the case of `O=c1[nH]c2nc(N3CCOCC3)ncc2c(=O)n1-c1cccc(F)c1`, the cytotoxicity at 10 µM turned out to be 9.32%.

As for `O=c1[nH]cnc2[nH]c(N3CCOCC3)nc12`, the cytotoxicity at 10 µM worked out at 2.9%.

Turning to `Cc1cnc2n(c1=O)C(CC(=O)NCc1cc(-c3cccs3)on1)CS2` (stereo not drawn), the cytotoxicity at 10 µM is -1.51%.

`CC(=O)N1[C@H](Cn2cncn2)C[C@@H]2CN(c3ccc(C)nn3)CC[C@@H]21`: the cytotoxicity at 10 µM was -13.4%.

Take `CS(=O)(=O)Nc1ccn(Cc2ccc(F)cc2Cl)n1`: the cytotoxicity at 10 µM was determined as 6.64%.

For `Cc1c(CN(C)C(=O)c2ccnn2C)cnn1C`, the cytotoxicity at 10 µM is -5.33%.

`CCc1nc(NCCCOC)c2c(n1)c(C)nn2C`: the cytotoxicity at 10 µM turned out to be 2.92%.

Take `Cc1nc2c(c(=O)[nH]1)CCN(Cc1ccc3c(c1)CCCN3C)C2`: the cytotoxicity at 10 µM was -1.87%.

As for `O=C(Cn1cc(Cl)cn1)NCCN1CCC(O)(c2ccc(F)cc2)CC1`, the cytotoxicity at 10 µM turned out to be 3.41%.

In the case of `O=C(c1cnccn1)N1CCCC(Cc2ccccn2)C1` (stereo not drawn), the cytotoxicity at 10 µM came to 6.95%.

As for `O=C(c1cc[nH]n1)N1CCCC1c1cnccn1` (stereo not drawn), the cytotoxicity at 10 µM was -25.4%.

As for `O=S(=O)(c1ccccc1)N1CCCC(c2nccs2)C1` (stereo not drawn), the cytotoxicity at 10 µM was -23.4%.

As for `COCC(=O)N1CCCCC1c1nccc(C)n1` (stereo not drawn), the cytotoxicity at 10 µM is -14.6%.

Take `Cc1nc(C2CN(C)CCO2)cc(N2CCSCC2)n1` (stereo not drawn): the cytotoxicity at 10 µM is -15.6%.

Take `COCCN1CCC(Cc2cncc(-c3ccc(C(=O)O)cc3)n2)CC1`: the cytotoxicity at 10 µM was -27.6%.

As to `COCC(=O)N1CCCC1c1ccnc(Nc2cnccn2)n1` (stereo not drawn), the cytotoxicity at 10 µM is -4.3%.

As to `CNc1cncc(C2CCCN(S(C)(=O)=O)C2)n1` (stereo not drawn), the cytotoxicity at 10 µM came out at 3.19%.

Consider `NC(=O)CN1CCC(NCc2cc(C(F)(F)F)ccc2Cl)CC1`, for which the cytotoxicity at 10 µM was -3.01%.

With `CC(NC1(CNS(C)(=O)=O)CCCC1)c1ccccc1` (stereo not drawn), the cytotoxicity at 10 µM was 8.43%.

For `O=C(Nc1ccc(N2CCCCC2)cn1)C1CCCN1C(=O)C1CC1` (stereo not drawn), the cytotoxicity at 10 µM is -6.35%.

As for `CCOC(=O)N(C)C1CCN(Cc2csc(C)n2)CC1`, the cytotoxicity at 10 µM is -3.37%.

Consider `CSCc1cc(F)ccc1CNC(=O)N1CCC[C@@H]1CO`, for which the cytotoxicity at 10 µM amounted to 4.8%.

For the compound `Cc1cc(CN(C)S(=O)(=O)N2CCCC2c2ccc(C)o2)no1` (stereo not drawn), the cytotoxicity at 10 µM turned out to be 3.33%.

Turning to `Cc1cc(CN2CCN(C(=O)Cc3ccccc3F)CC2)on1`, the cytotoxicity at 10 µM was -4.02%.

Take `Cc1ccoc1C(=O)NCCOc1ccc(C(F)(F)F)cn1`: the cytotoxicity at 10 µM was -4.02%.

Consider `Cc1cc(S(C)(=O)=O)c(C)c(S(=O)(=O)N2CCN(C)CC2)c1`, for which the cytotoxicity at 10 µM turned out to be 11.7%.

In the case of `CC(C)c1nc(C2CCCN2C(=O)CN(C)Cc2ccccc2)no1` (stereo not drawn), the cytotoxicity at 10 µM is -4.86%.

In the case of `CCCn1nnnc1CSCc1cn2c(C)cccc2n1`, the cytotoxicity at 10 µM is 8%.

On to `COc1cncc(N2CCN(Cc3ccco3)CC2)n1`, for which the cytotoxicity at 10 µM came to 0.197%.

On to `CCC(=O)N1CCN(C(=O)NC2CCc3ccccc3C2)CC1` (stereo not drawn), for which the cytotoxicity at 10 µM is -15.9%.

As to `CSc1ccc(OC(C)C(=O)Nc2cc[nH]n2)cc1` (stereo not drawn), the cytotoxicity at 10 µM came out at 7.71%.

`Cc1cc(C)n(-c2cncc(N3CCN(C(=O)C(C)(C)C)CC3)n2)n1`: the cytotoxicity at 10 µM is -3.22%.

Turning to `O=C(CN1CCCC1Cn1cncn1)NC(C1CC1)C1CC1` (stereo not drawn), the cytotoxicity at 10 µM is -12.8%.

Turning to `Cc1nnnn1-c1ccc(CC(=O)N2CCOCC(O)C2)cc1` (stereo not drawn), the cytotoxicity at 10 µM is -7.46%.

Turning to `CC(=O)N1CC[C@]2(O)CCN(Cc3nc(C)c[nH]3)C[C@@H]2C1`, the cytotoxicity at 10 µM is -5.79%.

With `c1ccc(-c2cc(NCCCC3CCOC3)n3nccc3n2)cc1` (stereo not drawn), the cytotoxicity at 10 µM is -0.309%.

`CCn1ncnc1C(C)NC(=O)Cc1cc2c(cc1Cl)OCCO2` (stereo not drawn): the cytotoxicity at 10 µM was -6.38%.

`O=S(=O)(CC1CC1)c1ncc(CN2CCOCC2)n1CC1CCCO1` (stereo not drawn): the cytotoxicity at 10 µM is -3.06%.

`Cc1c(C(C)NC2CCCC2)cnn1-c1ccc(F)cc1F` (stereo not drawn): the cytotoxicity at 10 µM amounted to 4.91%.

`CC(C)n1cnnc1CN(C)C(=O)c1ccccc1-n1cncn1`: the cytotoxicity at 10 µM is -1.49%.

Turning to `Nc1nnc(CCNC(=O)c2cccc(C3CCCNC3)c2)s1` (stereo not drawn), the cytotoxicity at 10 µM amounted to 2.9%.

As to `CCCc1noc(C2CC(=O)N(C(C)(C)C)C2)n1` (stereo not drawn), the cytotoxicity at 10 µM is 0.0198%.

Take `COc1ccc(CCNC(=O)N2CCN(C)[C@@H]3CS(=O)(=O)C[C@@H]32)cc1`: the cytotoxicity at 10 µM was 6.05%.

Regarding `NC(=O)CN1CC2(CCC1=O)CCN(Cc1ccc(F)cc1Cl)CC2`, the cytotoxicity at 10 µM stood at 3.59%.

On to `CCN(Cc1ccncc1)C(=O)C1COc2c(cccc2OC)C1` (stereo not drawn), for which the cytotoxicity at 10 µM was 3.4%.

In the case of `CCc1cc(N(C)Cc2nonc2C)nc(N(C)C)n1`, the cytotoxicity at 10 µM was -6.32%.

Take `NCCc1nc(N[C@@H](CO)c2ccccc2)c2ccccc2n1`: the cytotoxicity at 10 µM is 9.24%.

Take `CCCN1CCC(Cc2nn3c(C(C)C)nnc3s2)CC1`: the cytotoxicity at 10 µM was -6.17%.

As for `Cc1nn(C)c(Oc2ccc(Cl)cc2)c1CN1CCC(CN)C1` (stereo not drawn), the cytotoxicity at 10 µM was -7.52%.

Turning to `COc1cc(-c2ccc(F)c3c2OC(CN)C3)cc(OC)c1OC` (stereo not drawn), the cytotoxicity at 10 µM was 1.35%.

In the case of `COc1ccc(/C=C/CN2CCC3(C2)CN(C)C(=O)O3)cc1` (stereo not drawn), the cytotoxicity at 10 µM worked out at 0.313%.

Take `CNC(=O)CN(C)c1nc(-c2ccncc2)nc2c1CCN(C(C)=O)C2`: the cytotoxicity at 10 µM is -5.13%.

As to `CCn1nc(C)c(CCn2ccnc2-c2cc3n(n2)CCCNC3)c1C`, the cytotoxicity at 10 µM is -2.1%.

Consider `COc1ccc(F)cc1C(C(=O)O)N1CCSCC1` (stereo not drawn), for which the cytotoxicity at 10 µM is -4.2%.

For the compound `O=C(c1ccc2c(c1)OCO2)N1CCC(Nc2cccnn2)CC1`, the cytotoxicity at 10 µM is -15.6%.

Regarding `CCOc1ccnc(N2CCN(C(=O)c3ccc(OC)cc3)CC2)n1`, the cytotoxicity at 10 µM is -15.6%.

Turning to `CN(CC(=O)NCc1ccccn1)C1CCCN(c2cccnn2)C1` (stereo not drawn), the cytotoxicity at 10 µM was -9.06%.

Turning to `CC1CN(C)c2ccccc2N(C(=O)c2ccc(=O)n(C)c2)C1` (stereo not drawn), the cytotoxicity at 10 µM was -3.51%.

`O=C(NCCn1ccnc1)N1CCCC1c1ccncc1` (stereo not drawn): the cytotoxicity at 10 µM was -10.9%.

Turning to `NC(=O)Cn1cc(NC(=O)N2CCC(c3ccccc3)CC2)cn1`, the cytotoxicity at 10 µM is -7.69%.

As to `CC(Cn1ccnc1)NC(=O)N1CCN(Cc2ccsc2)CC1` (stereo not drawn), the cytotoxicity at 10 µM is -6.33%.

In the case of `CC(C)(C)C(O)CN1CCN(C(=O)c2ccc3c(c2)COC3)CC1` (stereo not drawn), the cytotoxicity at 10 µM is -2.42%.

`CCc1noc(C)c1C(=O)N1CCCC1c1c(C)nn(C)c1C` (stereo not drawn): the cytotoxicity at 10 µM was -6.97%.

On to `c1coc(-c2noc(CN3CCCC3Cn3cncn3)n2)c1` (stereo not drawn), for which the cytotoxicity at 10 µM is -0.282%.

As for `CN(Cc1ccsc1)C(=O)Nc1ccc(S(C)(=O)=O)cc1`, the cytotoxicity at 10 µM is -4.77%.

As for `CCOc1ccnc(N2CCN(C(=O)c3cnc[nH]3)CC2)n1`, the cytotoxicity at 10 µM is -2.06%.

As to `CCc1nc(CN(C)CC(N)=O)cs1`, the cytotoxicity at 10 µM is -8.9%.

As for `CC(C)c1nc(CN(CC(N)=O)C(C)C)cs1`, the cytotoxicity at 10 µM was -14.4%.

On to `Cc1cccc(C(=O)N2CCN(C(=O)Cc3ccccn3)CC2)c1C`, for which the cytotoxicity at 10 µM is -12.3%.

Take `Cn1cc(C(=O)CC2CCCN2C(=O)c2c[nH]c3ccccc23)cn1` (stereo not drawn): the cytotoxicity at 10 µM is -1.39%.

In the case of `CN(C)CCN1CCC(CNCc2c[nH]nc2C(C)(C)C)CC1`, the cytotoxicity at 10 µM was -3.21%.

On to `CCOCCN1CCN(CC(=O)N2CCCC2)CC1CC` (stereo not drawn), for which the cytotoxicity at 10 µM is -2.47%.

Turning to `Cc1nc(C)n(C2CCCN(C(=O)c3cn4cccnc4n3)C2)n1` (stereo not drawn), the cytotoxicity at 10 µM was -0.776%.

As for `COCCCC(=O)N1CCC(Nc2cccnn2)CC1`, the cytotoxicity at 10 µM was -3.69%.

On to `Cc1cnn(CC2CCCN2C(=O)c2cccnc2-n2cncn2)c1` (stereo not drawn), for which the cytotoxicity at 10 µM was -3.29%.

With `CC(C)(C)c1nc(CN2CCCC2CCc2ccccc2)no1` (stereo not drawn), the cytotoxicity at 10 µM was -5.95%.

As to `CCn1cnnc1CNC(=O)N1CCN(c2cccc(OC)c2)CC1`, the cytotoxicity at 10 µM was -8.62%.

In the case of `Cc1ccc(NC2CCN(C(=O)c3ccsc3)CC2)nn1`, the cytotoxicity at 10 µM is -9.08%.

Consider `Cc1cc(CN(C)C(=O)c2cc3c([nH]c2=O)CCCC3=O)no1`, for which the cytotoxicity at 10 µM is -3.59%.

Take `COc1ccccc1C1(C(=O)NCCN2CCOCC2)CCOCC1`: the cytotoxicity at 10 µM is -11.6%.

Turning to `O=C(CCCOc1ccccc1Cl)N1CCCC(n2cncn2)C1` (stereo not drawn), the cytotoxicity at 10 µM is -0.0868%.

For the compound `CCc1nc(CN2CCCC(NCc3nc4cccnc4[nH]3)C2)no1` (stereo not drawn), the cytotoxicity at 10 µM is 1.92%.

Take `CN1CCOC(CNCc2nc(-c3ccccc3)cs2)C1` (stereo not drawn): the cytotoxicity at 10 µM is -11.5%.

Consider `COc1ncccc1NC(=O)C1CCN(S(C)(=O)=O)CC1`, for which the cytotoxicity at 10 µM is -5.74%.

`COc1cccc(-c2nc(CNCCn3cccn3)cs2)c1`: the cytotoxicity at 10 µM turned out to be 2.43%.

In the case of `c1csc(CN2C[C@@H]3COC[C@]3(COCc3ccncc3)C2)c1`, the cytotoxicity at 10 µM is 18%.

As to `COc1ccc(CN2CCOC3(CCCN(c4nnc(C)o4)C3)C2)cc1` (stereo not drawn), the cytotoxicity at 10 µM is -23.6%.

With `CNCCc1nc2cc(Cl)ccc2[nH]1`, the cytotoxicity at 10 µM amounted to 21.2%.

In the case of `O=C(NCc1ccccn1)[C@H]1COC[C@H]2CN(Cc3ccoc3)C[C@H]21`, the cytotoxicity at 10 µM was found to be 1.54%.

Turning to `CC1N(CC2CC2)C(=O)COC12CCN(Cc1nccs1)CC2` (stereo not drawn), the cytotoxicity at 10 µM was -8.19%.

With `c1cncc(COC[C@H]2CC[C@H]3[C@H](CCN3Cc3cccs3)O2)c1`, the cytotoxicity at 10 µM stood at 3.45%.

As for `O=c1[nH]c2cn(-c3ccc(Br)cc3)c(=O)n2[nH]1`, the cytotoxicity at 10 µM is -5.51%.

The values are drawn from ChEMBL document CHEMBL4513216, “Probing the Open Global Health Chemical Diversity Library for Multistage-Active Starting Points for Next-Generation Antimalarials” (ACS Infect Dis, 2020).
